This note sets out measurements from ChEMBL document CHEMBL1155251, “Efficient synthesis of the first betulonic acid-acetylene hybrids and their hepatoprotective and anti-inflammatory activity” (2009).

The source made the active and inactive calls. The calls are words filed in the database; no cut-off is given here.

The subject of experiment [1] is Mus musculus. In words: Hepatoprotective activity against CCL4-induced hepatitis in mouse assessed as alkaline phosphatase level at 20 mg/kg, po administered 1 hr prior to CCL4 challenge (reference value: 18.27+/- 1.42 ucat/L). Format: functional. Summed up: (§1)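 Outbred male mice (22–25 g). Acute hepatitis induced by single oral 25% CCl4 in sunflower oil. Compounds given orally as water–Tween-80 suspension 1 h before induction; controls got vehicle. At least ten animals per group. Next day, serum ALP, ALT and AST measured with standard kits; TBARS measured by an established procedure.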

In experiment [2] the test system is Mus musculus. In words: Hepatoprotective activity against CCL4-induced hepatitis in mouse assessed as […] level at 20 mg/kg, po administered 1 hr prior to CCL4 challenge (reference value: 5.04+/- 0.72 ucat/L). Format: functional. Summed up:
as §1

The subject of experiment [3] is Mus musculus. In words: Hepatoprotective activity against CCL4-induced hepatitis in mouse assessed as aspartate amino transferase level at 20 mg/kg, po administered 1 hr prior to CCL4 challenge (reference value: 5.23+/- 0.76 ucat/L). Format: functional. Summed up:
as §1

For experiment [4], the system named is Mus musculus. The experiment in a line: Hepatoprotective activity against CCL4-induced hepatitis in mouse assessed as thiobarbiturate relative substance level at 20 mg/kg, po administered 1 hr prior to CCL4 challenge (reference value: 1.63+/- 0.24 ucat/L). Format: functional. Summed up:
as §1

Experiment [5] concerns Mus musculus. In words: Antiinflammatory activity against carrageenan-induced paw edema in mouse assessed as decrease in index of hind paw edema at 20 mg/kg, po administered 1 hr prior to carrageenan challenge. Format: functional, organism-based. Details: dose 20 mg/kg. Summed up: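 Outbred male mice (22–25 g), ad libitum food/water. Dosed orally at 20 mg/kg as aqueous-Tween suspension 1 h before carrageenan; controls got water–Tween. Killed by cervical dislocation 5 h after phlogogen; hind paws cut at ankle and weighed. Edema index = (treated − untreated paw weight)/untreated paw weight.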
Background: The carrageenan paw model is a standard test of acute inflammation.

Experiment [6] relates to Mus musculus. The experiment in a line: Hepatoprotective activity against CCL4-induced hepatitis in mouse assessed as alkaline phosphatase level at 50 mg/kg, po administered 1 hr prior to CCL4 challenge (reference value: 18.27+/- 1.42 ucat/L). Format: functional. Summed up:
as §1

Experiment [7] has as its system Mus musculus. The experiment in a line: Hepatoprotective activity against CCL4-induced hepatitis in mouse assessed as […] level at 50 mg/kg, po administered 1 hr prior to CCL4 challenge (reference value: 5.04+/- 0.72 ucat/L). Format: functional. Summed up:
as §1

Experiment [8] concerns Mus musculus. In words: Hepatoprotective activity against CCL4-induced hepatitis in mouse assessed as aspartate amino transferase level at 50 mg/kg, po administered 1 hr prior to CCL4 challenge (reference value: 5.23+/- 0.76 ucat/L). Format: functional. Summed up:
as §1

Experiment [9] relates to Mus musculus. In words: Hepatoprotective activity against CCL4-induced hepatitis in mouse assessed as thiobarbiturate relative substance level at 50 mg/kg, po administered 1 hr prior to CCL4 challenge (reference value: 1.63+/- 0.24 ucat/L). Format: functional. Summed up:
as §1

Experiment [10] deals with Mus musculus. The experiment in a line: Hepatoprotective activity against CCL4-induced hepatitis in mouse assessed as alkaline phosphatase level at 100 mg/kg, po administered 1 hr prior to CCL4 challenge (reference value: 18.27+/- 1.42 ucat/L). Format: functional. Summed up:
as §1

Experiment [11] concerns Mus musculus. The experiment in a line: Hepatoprotective activity against CCL4-induced hepatitis in mouse assessed as […] level at 100 mg/kg, po administered 1 hr prior to CCL4 challenge (reference value: 5.04+/- 0.72 ucat/L). Format: functional. Summed up:
as §1

Experiment [12] concerns Mus musculus. In words: Hepatoprotective activity against CCL4-induced hepatitis in mouse assessed as aspartate amino transferase level at 100 mg/kg, po administered 1 hr prior to CCL4 challenge (reference value: 5.23+/- 0.76 ucat/L). Format: functional. Summed up: as §1
For experiment [13], the system named is Mus musculus. The experiment in a line: Hepatoprotective activity against CCL4-induced hepatitis in mouse assessed as thiobarbiturate relative substance level at 100 mg/kg, po administered 1 hr prior to CCL4 challenge (reference value: 1.63+/- 0.24 ucat/L). Format: functional. Summed up:
as §1

For `C=C(C)[C@@H]1CC[C@]2(C(=O)Nc3ccc(I)cc3)CC[C@]3(C)[C@H](CC[C@@H]4[C@@]5(C)CCC(=O)C(C)(C)[C@@H]5CC[C@]43C)[C@@H]12`, the Activity with Mus musculus [1] came out at 10.27 ucat/L; in the experiment with Mus musculus [2], 2.75 ucat/L; in the experiment with Mus musculus [3], 3.09 ucat/L; in the experiment with Mus musculus [4], 2.03 µmol/L. The result in the experiment with Mus musculus [5] was inactive.

Take `COc1ccc2c(c1)c(CC(=O)O)c(C)n2C(=O)c1ccc(Cl)cc1`: in the experiment on Mus musculus [5], the outcome was Active.

With `C=C(C)[C@@H]1CC[C@]2(C(=O)Nc3ccc(C#CCN4CCCCC4)cc3)CC[C@]3(C)[C@H](CC[C@@H]4[C@@]5(C)CCC(=O)C(C)(C)[C@@H]5CC[C@]43C)[C@@H]12`, the Activity in the experiment with Mus musculus [6] was 12.8 ucat/L; in the experiment on Mus musculus [7], 3.08 ucat/L; with Mus musculus [8] it was 3.25 ucat/L; in the experiment on Mus musculus [9], 1.06 µmol/L. In addition, the outcome in the experiment with Mus musculus [5] was Active.

As for `O=C1c2c(O)cc(O)cc2O[C@H](c2ccc(O)c(O)c2)[C@H]1O` [(+)-TAXIFOLIN], the Activity stood at 11.31 ucat/L in the experiment with Mus musculus [10], 3.63 ucat/L with Mus musculus [11], 3.88 ucat/L with Mus musculus [12] and 1.42 µmol/L in the experiment with Mus musculus [13].

On to `C=C(C)[C@@H]1CC[C@]2(C(=O)Nc3ccc(C#CCN4CCOCC4)cc3)CC[C@]3(C)[C@H](CC[C@@H]4[C@@]5(C)CCC(=O)C(C)(C)[C@@H]5CC[C@]43C)[C@@H]12`, for which the Activity with Mus musculus [6] is 14.28 ucat/L; in the experiment with Mus musculus [7], 3.48 ucat/L; in the experiment on Mus musculus [8], 5.25 ucat/L; in the experiment with Mus musculus [9], 3.21 µmol/L. Besides, the result with Mus musculus [5] was Active.
